Measured values: ChEMBL document CHEMBL2177028, “Insights into the structural determinants required for high-affinity binding of chiral cyclopropane-containing ligands to α4β2-nicotinic acetylcholine receptors: an integrated approach to behaviorally active nicotinic ligands” (J Med Chem, 2012)
The source made the active and inactive calls. The rule behind the calls is not given here.

Key:
Mus musculus [1] = assay: Antidepressant-like effect in mouse assessed as behavioral changes at 5 to 10 mg/kg, ip dosed 15 mins before testing by SmartCube system; assay type: functional, organism-based
Method in brief: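 SmartCube automated mouse behavioural profiling. Drug injected 15 min before the session, during which multiple challenges were presented; at least 12 mice per group. Video processed by computer vision to extract over 2000 measures (frequency and duration of states such as grooming and rearing), compared with vehicle signature.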

[2] = Selectivity index, ratio of Ki for Aplysia californica AChBP to Ki for Lymnaea stagnalis AChBP
[3] = molecular target: T1, Soluble acetylcholine receptor (Aplysia californica, UniProt Q8WSF8); assay: Displacement of [3H]epibatidine from Aplysia californica AChBP
T1 sequence (Q8WSF8 whole entry): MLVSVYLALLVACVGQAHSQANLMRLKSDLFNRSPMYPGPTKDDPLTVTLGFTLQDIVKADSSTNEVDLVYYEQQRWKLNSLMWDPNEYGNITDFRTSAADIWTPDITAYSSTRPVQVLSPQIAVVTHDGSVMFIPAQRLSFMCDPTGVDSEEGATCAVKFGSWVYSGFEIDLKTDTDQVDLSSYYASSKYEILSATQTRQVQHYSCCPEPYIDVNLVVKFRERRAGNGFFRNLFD
Method in brief: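 Competition against [3H]epibatidine at acetylcholine binding proteins (Ac- and Ct-AChBP), giving Ki values. Procedure follows the PDSP assay protocol book.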

[4] = Metabolic stability in rat liver microsomes assessed as unchanged compound level at 2 uM measured after 1 hr; assay type: ADME, Microsome; conditions: read-out: Stability
Method in brief: (§1)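 Compound incubated with mouse, rat, dog or human liver microsomes at a starting concentration of 2 μM for 1 h. Percent of parent remaining unchanged determined.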

[5] = molecular target: Neuronal acetylcholine receptor; alpha2/beta4 (Rattus norvegicus, UniProt P12389+P12392); assay: Displacement of [3H]epibatidine from rat alpha2beta4-nAChRs after 4 hrs by scintillation counting; assay type: protein-complex assay
Method in brief: (§2)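 [3H]epibatidine competition binding at heterologously expressed rat nAChR subtypes, run per the PDSP protocol. Native α4β2* receptors were prepared from rat forebrain. Ki values determined.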

Rattus norvegicus = organism: Rattus norvegicus; assay: Selectivity index, ratio of Ki for rat alpha3beta4 nAChR to Ki for rat alpha4beta2-nAChR; method in brief: as §2
Mus musculus [6] = assay: Antidepressant activity in mouse assessed as immobility time at 3 to 30 mg/kg, po after 30 mins by mouse forced swim test; assay type: functional, organism-based
Method in brief: (§3)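 Mouse forced swim test: mice placed in a beaker of water and time spent passively floating (immobility) recorded. Compounds given intraperitoneally or orally; sertraline 20 mg/kg served as positive control.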

Mus musculus [7] = assay: Antidepressant activity in mouse assessed as immobility time at 10 mg/kg, ip after 30 mins by mouse forced swim test; assay type: functional, organism-based; set-up: dose 10 mg/kg; method in brief: as §3
[8] = molecular target: Neuronal acetylcholine receptor; alpha3/beta4 (Rattus norvegicus, UniProt P04757+P12392); assay: Displacement of [3H]epibatidine from rat alpha3beta4-nAChRs after 4 hrs by scintillation counting; assay type: protein-complex assay; method in brief: as §2
[9] = molecular target: T2, Acetylcholine receptor; alpha1/beta1/delta/gamma (Homo sapiens) (UniProt P02708+P07510+P11230+Q07001); assay: Agonist activity at high sensitivity and low sensitivity alpha1beta1gammadelta-nAChR expressed in human TE671/RD cells by 86Rb+ ion flux assay; assay type: functional, cell-based
[10] = molecular target: Neuronal acetylcholine receptor; alpha3/beta2 (Rattus norvegicus, UniProt P04757+P12390); assay: Displacement of [3H]epibatidine from rat alpha3beta2-nAChRs after 4 hrs by scintillation counting; assay type: protein-complex assay; method in brief: as §2
[11] = molecular target: T3, Neuronal acetylcholine receptor; alpha4/beta2 (Homo sapiens, UniProt P17787+P43681); assay: Antagonist activity at high sensitivity and low sensitivity alpha4beta2-nAChR expressed in human SH-EP1 cells assessed as inhibition of carbamylcholine-induced stimulation effect measured after 10 mins carbamylcholine challenge by 86Rb+ ion flux assay; assay type: functional, cell-based
Method in brief: (§4)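 Receptor inactivation measured by 86Rb+ efflux after 10 min pre-exposure to test ligand, followed by carbamylcholine challenge. Cells: SH-EP1 (human α4β2), SH-SY5Y (α3β4*), TE671/RD (α1β1γδ).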

[12] = molecular target: Neuronal acetylcholine receptor; alpha2/beta2 (Rattus norvegicus, UniProt P12389+P12390); assay: Displacement of [3H]epibatidine from rat alpha2beta2-nAChRs after 4 hrs by scintillation counting; assay type: protein-complex assay; method in brief: as §2
[13] = Metabolic stability in dog liver microsomes assessed as unchanged compound level at 2 uM measured after 1 hr; assay type: ADME, Canis lupus familiaris, Microsome; conditions: read-out: Stability; method in brief: as §1
Mus musculus [14] = assay: Antidepressant activity in mouse assessed as immobility time at 3 mg/kg, ip after 30 mins by mouse forced swim test; assay type: functional, organism-based; set-up: dose 3 mg/kg; method in brief: as §3
[15] = molecular target: T2, Acetylcholine receptor; alpha1/beta1/delta/gamma (Homo sapiens); assay: Antagonist activity at high sensitivity and low sensitivity alpha1beta1gammadelta-nAChR expressed in human TE671/RD cells assessed as inhibition of carbamylcholine-induced stimulation effect measured after 10 mins carbamylcholine challenge by 86Rb+ ion flux assay; assay type: functional, cell-based; method in brief: as §4
Mus musculus [16] = assay: Antidepressant activity in mouse assessed as immobility time at 3 mg/kg, po after 30 mins by mouse forced swim test; assay type: functional, organism-based; set-up: dose 3 mg/kg; method in brief: as §3
[17] = molecular target: Neuronal acetylcholine receptor; alpha4/beta2 (Rattus norvegicus, UniProt P09483+P12390); assay: Displacement of [3H]epibatidine from rat alpha4beta2-nAChRs after 4 hrs by scintillation counting; assay type: protein-complex assay; method in brief: as §2
[18] = Metabolic stability in human liver microsomes assessed as unchanged compound level at 2 uM measured after 1 hr; assay type: ADME, Microsome; conditions: read-out: Stability; method in brief: as §1
SH-SY5Y [19] = assay: Antagonist activity at high sensitivity and low sensitivity alpha3beta4*-nAChR expressed in human SH-SY5Y cells assessed as inhibition of carbamylcholine-induced stimulation effect measured after 10 mins carbamylcholine challenge by 86Rb+ ion flux assay; assay type: functional, cell-based; method in brief: as §4
[20] = Displacement of [3H]epibatidine from rat alpha4beta2*-nAChRs after 4 hrs by scintillation counting; method in brief: as §2
[21] = Metabolic stability in mouse liver microsomes assessed as unchanged compound level at 2 uM measured after 1 hr; assay type: ADME, Microsome; conditions: read-out: Stability; method in brief: as §1
[22] = molecular target: T3, Neuronal acetylcholine receptor; alpha4/beta2; assay: Agonist activity at high sensitivity alpha4beta2-nAChR expressed in human SH-EP1 cells by 86Rb+ ion flux assay relative to carbamylcholine; assay type: functional, cell-based
Method in brief: (§5)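 86Rb+ efflux through human α4β2-nAChR (mixed high- and low-sensitivity forms) heterologously expressed in SH-EP1 cells. Agonist efficacy expressed as percent of the response to a maximally efficacious concentration of the full agonist carbamylcholine, with high- and low-sensitivity α4β2 responses reported separately.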

[23] = molecular target: T3, Neuronal acetylcholine receptor; alpha4/beta2; assay: Agonist activity at low sensitivity alpha4beta2-nAChR expressed in human SH-EP1 cells by 86Rb+ ion flux assay relative to carbamylcholine; assay type: functional, cell-based; method in brief: as §5
[24] = molecular target: Neuronal acetylcholine receptor; alpha4/beta4 (Rattus norvegicus, UniProt P09483+P12392); assay: Displacement of [3H]epibatidine from rat alpha4beta4-nAChRs after 4 hrs by scintillation counting; assay type: protein-complex assay; method in brief: as §2
SH-SY5Y [25] = assay: Agonist activity at high sensitivity and low sensitivity alpha3beta4*-nAChR expressed in human SH-SY5Y cells by 86Rb+ ion flux assay; assay type: functional, cell-based
[26] = molecular target: T3, Neuronal acetylcholine receptor; alpha4/beta2; assay: Agonist activity at high sensitivity and low sensitivity alpha4beta2-nAChR expressed in human SH-EP1 cells by 86Rb+ ion flux assay; assay type: functional, cell-based; method in brief: as §5
[27] = molecular target: T3, Neuronal acetylcholine receptor; alpha4/beta2; assay: Antagonist activity at high sensitivity and low sensitivity alpha4beta2-nAChR expressed in human SH-EP1 cells assessed as inhibition of carbamylcholine-induced stimulation effect measured after 10 mins carbamylcholine challenge by 86Rb+ ion flux assay relative to control; assay type: functional, cell-based; method in brief: as §4

Neuronal acetylcholine receptor; alpha2/beta2, sequence (P12389 whole entry): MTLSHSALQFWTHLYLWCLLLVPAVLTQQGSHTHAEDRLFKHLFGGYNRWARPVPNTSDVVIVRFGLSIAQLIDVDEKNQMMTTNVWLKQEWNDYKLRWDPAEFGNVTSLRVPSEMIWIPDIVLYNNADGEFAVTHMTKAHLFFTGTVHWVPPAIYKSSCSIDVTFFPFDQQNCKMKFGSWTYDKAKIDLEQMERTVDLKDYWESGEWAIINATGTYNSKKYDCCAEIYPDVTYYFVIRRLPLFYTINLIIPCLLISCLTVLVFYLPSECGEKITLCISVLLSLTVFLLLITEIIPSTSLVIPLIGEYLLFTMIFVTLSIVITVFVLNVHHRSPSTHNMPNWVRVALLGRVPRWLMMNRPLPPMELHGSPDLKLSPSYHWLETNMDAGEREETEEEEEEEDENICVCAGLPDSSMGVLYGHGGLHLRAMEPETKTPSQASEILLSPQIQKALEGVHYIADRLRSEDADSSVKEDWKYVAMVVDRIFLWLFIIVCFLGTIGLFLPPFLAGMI
Neuronal acetylcholine receptor; alpha2/beta2, sequence (P12390 whole entry): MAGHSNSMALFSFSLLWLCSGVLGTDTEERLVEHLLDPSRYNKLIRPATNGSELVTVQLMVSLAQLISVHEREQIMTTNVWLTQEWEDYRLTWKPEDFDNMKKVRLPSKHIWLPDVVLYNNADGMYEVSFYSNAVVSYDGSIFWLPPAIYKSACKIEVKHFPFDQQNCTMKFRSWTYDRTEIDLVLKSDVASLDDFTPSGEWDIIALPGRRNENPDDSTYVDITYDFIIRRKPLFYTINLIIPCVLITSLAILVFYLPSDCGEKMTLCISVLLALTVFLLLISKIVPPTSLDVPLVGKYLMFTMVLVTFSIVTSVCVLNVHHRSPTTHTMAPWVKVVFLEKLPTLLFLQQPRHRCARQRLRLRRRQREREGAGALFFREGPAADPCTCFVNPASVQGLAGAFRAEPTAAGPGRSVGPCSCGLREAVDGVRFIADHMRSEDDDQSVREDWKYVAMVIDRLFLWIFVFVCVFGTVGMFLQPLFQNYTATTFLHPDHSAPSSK
Neuronal acetylcholine receptor; alpha2/beta4, sequence (P12389 whole entry): as the sequence (P12389 whole entry) above
Neuronal acetylcholine receptor; alpha2/beta4, sequence (P12392 whole entry): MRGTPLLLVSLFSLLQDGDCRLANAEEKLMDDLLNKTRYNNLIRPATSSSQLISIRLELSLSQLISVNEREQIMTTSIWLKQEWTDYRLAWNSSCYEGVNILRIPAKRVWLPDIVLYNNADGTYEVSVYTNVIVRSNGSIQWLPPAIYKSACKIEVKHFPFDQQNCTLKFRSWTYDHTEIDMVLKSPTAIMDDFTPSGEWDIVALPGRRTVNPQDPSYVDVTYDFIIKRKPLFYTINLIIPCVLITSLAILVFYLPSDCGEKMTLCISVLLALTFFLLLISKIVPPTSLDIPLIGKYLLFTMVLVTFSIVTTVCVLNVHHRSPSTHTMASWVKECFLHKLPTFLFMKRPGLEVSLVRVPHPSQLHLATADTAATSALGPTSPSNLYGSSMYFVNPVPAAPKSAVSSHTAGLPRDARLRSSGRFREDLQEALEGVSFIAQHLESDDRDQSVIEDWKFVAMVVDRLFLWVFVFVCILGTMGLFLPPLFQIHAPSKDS
T3 sequence (P17787 whole entry): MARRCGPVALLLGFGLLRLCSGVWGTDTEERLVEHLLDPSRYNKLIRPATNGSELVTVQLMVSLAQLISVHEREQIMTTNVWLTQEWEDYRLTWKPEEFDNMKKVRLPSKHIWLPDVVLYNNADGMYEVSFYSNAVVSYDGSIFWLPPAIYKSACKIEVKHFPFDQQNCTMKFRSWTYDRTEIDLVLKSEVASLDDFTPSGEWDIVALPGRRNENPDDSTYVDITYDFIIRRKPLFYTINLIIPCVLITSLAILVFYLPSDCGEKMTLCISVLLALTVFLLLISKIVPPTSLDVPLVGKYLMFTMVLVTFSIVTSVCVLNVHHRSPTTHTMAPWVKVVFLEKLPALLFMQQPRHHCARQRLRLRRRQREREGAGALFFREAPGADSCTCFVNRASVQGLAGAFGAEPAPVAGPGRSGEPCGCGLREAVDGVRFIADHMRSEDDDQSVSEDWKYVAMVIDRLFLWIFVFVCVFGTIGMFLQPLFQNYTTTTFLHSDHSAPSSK
T3 sequence (P43681 whole entry): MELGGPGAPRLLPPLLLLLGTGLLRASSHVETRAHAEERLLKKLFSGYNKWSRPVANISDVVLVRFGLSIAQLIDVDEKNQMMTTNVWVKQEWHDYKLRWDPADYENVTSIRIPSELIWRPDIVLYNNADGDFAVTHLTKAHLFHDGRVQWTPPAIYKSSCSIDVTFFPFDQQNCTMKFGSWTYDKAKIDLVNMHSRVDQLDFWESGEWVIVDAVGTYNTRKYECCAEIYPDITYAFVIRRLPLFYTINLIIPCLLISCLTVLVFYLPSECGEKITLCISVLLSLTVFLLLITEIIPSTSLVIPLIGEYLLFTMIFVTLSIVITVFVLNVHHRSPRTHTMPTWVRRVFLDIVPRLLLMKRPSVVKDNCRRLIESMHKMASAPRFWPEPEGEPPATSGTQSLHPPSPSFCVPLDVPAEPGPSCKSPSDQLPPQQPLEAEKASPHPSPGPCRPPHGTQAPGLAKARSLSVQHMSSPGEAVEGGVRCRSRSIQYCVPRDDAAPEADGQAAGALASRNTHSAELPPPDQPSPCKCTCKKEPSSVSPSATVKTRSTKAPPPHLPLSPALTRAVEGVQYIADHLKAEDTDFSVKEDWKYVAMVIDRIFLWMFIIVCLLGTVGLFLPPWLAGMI
Neuronal acetylcholine receptor; alpha4/beta4, sequence (P09483 whole entry): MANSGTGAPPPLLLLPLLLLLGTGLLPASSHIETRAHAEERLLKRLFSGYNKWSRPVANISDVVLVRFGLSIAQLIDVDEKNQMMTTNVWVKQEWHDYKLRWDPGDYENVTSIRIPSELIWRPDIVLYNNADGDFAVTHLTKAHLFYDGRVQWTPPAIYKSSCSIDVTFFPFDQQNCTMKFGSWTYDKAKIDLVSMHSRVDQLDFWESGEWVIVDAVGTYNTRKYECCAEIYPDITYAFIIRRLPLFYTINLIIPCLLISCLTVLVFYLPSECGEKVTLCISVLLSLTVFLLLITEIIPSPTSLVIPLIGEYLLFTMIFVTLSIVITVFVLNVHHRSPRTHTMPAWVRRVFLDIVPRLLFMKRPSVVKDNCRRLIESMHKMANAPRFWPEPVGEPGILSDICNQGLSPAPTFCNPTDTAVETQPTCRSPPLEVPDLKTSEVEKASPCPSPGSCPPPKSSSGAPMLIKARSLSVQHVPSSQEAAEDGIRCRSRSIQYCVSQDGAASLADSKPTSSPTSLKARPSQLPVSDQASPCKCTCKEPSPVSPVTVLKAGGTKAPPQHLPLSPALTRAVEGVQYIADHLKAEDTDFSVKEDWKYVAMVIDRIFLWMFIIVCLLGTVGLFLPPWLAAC
Neuronal acetylcholine receptor; alpha4/beta4, sequence (P12392 whole entry): as the sequence (P12392 whole entry) above
Neuronal acetylcholine receptor; alpha4/beta2 (Rattus norvegicus, UniProt P09483+P12390), sequence (P09483 whole entry): as the sequence (P09483 whole entry) above
Neuronal acetylcholine receptor; alpha4/beta2 (Rattus norvegicus, UniProt P09483+P12390), sequence (P12390 whole entry): as the sequence (P12390 whole entry) above
Neuronal acetylcholine receptor; alpha3/beta4, sequence (P04757 whole entry): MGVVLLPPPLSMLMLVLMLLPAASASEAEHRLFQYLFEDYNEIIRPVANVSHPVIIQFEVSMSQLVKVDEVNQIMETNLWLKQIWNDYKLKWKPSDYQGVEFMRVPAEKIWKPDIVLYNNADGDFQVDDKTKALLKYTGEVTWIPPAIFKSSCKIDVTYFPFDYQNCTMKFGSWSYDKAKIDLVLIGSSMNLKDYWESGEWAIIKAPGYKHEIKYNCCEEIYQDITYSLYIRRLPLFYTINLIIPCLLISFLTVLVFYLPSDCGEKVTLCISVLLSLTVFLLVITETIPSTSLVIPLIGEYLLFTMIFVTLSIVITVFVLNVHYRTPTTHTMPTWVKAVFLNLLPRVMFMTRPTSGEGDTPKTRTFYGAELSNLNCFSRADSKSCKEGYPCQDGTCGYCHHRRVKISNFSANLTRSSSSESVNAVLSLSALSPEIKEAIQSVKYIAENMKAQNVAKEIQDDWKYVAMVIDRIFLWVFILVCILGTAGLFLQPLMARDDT
Neuronal acetylcholine receptor; alpha3/beta4, sequence (P12392 whole entry): as the sequence (P12392 whole entry) above
Neuronal acetylcholine receptor; alpha3/beta2, sequence (P04757 whole entry): as the sequence (P04757 whole entry) above
Neuronal acetylcholine receptor; alpha3/beta2, sequence (P12390 whole entry): as the sequence (P12390 whole entry) above

Compound	Activity (Mus musculus [1])	Ki [3] [nM]	Ki [5] [nM]	Activity (Mus musculus [7])	Ki [8] [nM]	Activity [9]	Ki [10] [nM]	IC50 [11] [nM]	Ki [12] [nM]	Activity (Mus musculus [14])	inhibition [15]	Ki [17] [nM]	inhibition (SH-SY5Y [19])	Ki [20] [nM]	Efficacy [22] [%]	Activity [23]	Ki [24] [nM]	Activity (SH-SY5Y [25])	EC50 [26] [nM]	Efficacy [27] [%]	further results
OCC[C@H]1C[C@@H]1c1cncc(OC[C@@H]2CCN2)c1	Active	979	–	–	–	–	–	–	–	–	–	–	–	–	–	–	–	–	–	–	Ratio Ki [2]: 80
CN1CCC[C@H]1c1cccnc1 [NICOTINE]	–	598	–	–	–	–	–	–	–	–	–	–	–	–	–	–	–	–	–	–	–
FCC[C@H]1C[C@@H]1c1cncc(OC[C@@H]2CCN2)c1	Active	–	138	Active	3220	inactive	6.1	10.2	0.4	Active	inactive	0.2	inactive	0.9	76	inactive	39.1	inactive	11.3	81	remaining at 1 h, 2 µM [4]: ≥ 98%; Ratio Ki (Rattus norvegicus): > 16000; Activity (Mus musculus [6]): Active; remaining at 1 h, 2 µM [13]: ≥ 98%; Activity (Mus musculus [16]): Active; remaining at 1 h, 2 µM [18]: ≥ 98%; remaining at 1 h, 2 µM [21]: ≥ 98%
CNC(=O)OCC[C@H]1C[C@@H]1c1cncc(OC[C@@H]2CCN2)c1	Active	1930	–	–	–	–	–	–	–	–	–	–	–	–	–	–	–	–	–	–	Ratio Ki [2]: 80
CC[C@H]1C[C@@H]1c1cncc(OC[C@@H]2CCN2)c1	Active	–	41.8	inactive	852	inactive	10.3	22.2	0.4	inactive	inactive	0.4	inactive	1.2	68	inactive	14.8	inactive	19.1	87	–
FC(F)C[C@H]1C[C@@H]1c1cncc(OC[C@@H]2CCN2)c1	Active	–	85.4	inactive	1980	inactive	6.9	8.6	0.3	inactive	inactive	0.1	inactive	0.8	75	inactive	23	inactive	8.8	86	Ratio Ki (Rattus norvegicus): > 16000
